Measured values taken from ChEMBL document CHEMBL1125879, “Synthesis and antimalarial activity of 2-aziridinyl- and 2,3-bis(aziridinyl)-1,4-naphthoquinonyl sulfonate and acylate derivatives” (J Med Chem, 1991).

experiment: In vitro antimalarial activity against human malaria parasite, P falciparum (Vietnam Smith strain); assay type: functional, Plasmodium falciparum
Summary of the method: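 P. falciparum in infected erythrocytes, semisynchronized cultures, initial parasitemia 1-3%, in RPMI 1640 with 25 mM HEPES, bicarbonate, 5% pooled calf serum; agents from 10^-2 M DMSO stocks at various concentrations, 48 h exposure with 1 μCi [3H]hypoxanthine per well throughout. Filter-harvested, scintillation counted. IC50 = 50% drop in incorporation vs drug-free controls, graphic extrapolation, mean of 2-4 observations.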

Compound | IC50
CN(C)c1cccc2c(S(=O)(=O)Oc3cccc4c3C(=O)C=C(N3CC3)C4=O)cccc12 | 290 nM
CS(=O)(=O)Oc1cccc2c1C(=O)C(N1CC1)=C(N1CC1)C2=O | 3200 nM
Cc1ccc(S(=O)(=O)Oc2cccc3c2C(=O)C(N2CC2)=C(N2CC2)C3=O)cc1 | 4600 nM
Cc1ccc(S(=O)(=O)Oc2cccc3c2C(=O)C=C(N2CC2)C3=O)cc1 | 200 nM
CC1(C)C2CCC1(CS(=O)(=O)Oc1cccc3c1C(=O)C(N1CC1)=C(N1CC1)C3=O)C(=O)C2 (centres undefined) | 6000 nM
O=C1C(N2CC2)=C(N2CC2)C(=O)c2c(O)cccc21 | 1600 nM
CN(C)c1cccc2c(S(=O)(=O)Oc3cccc4c3C(=O)C(N3CC3)=C(N3CC3)C4=O)cccc12 | 3000 nM
O=C1C(N2CC2)=C(N2CC2)C(=O)c2c(OS(=O)(=O)Cc3ccccc3)cccc21 | 2400 nM
Cc1cc(C)c(S(=O)(=O)Oc2cccc3c2C(=O)C(N2CC2)=C(N2CC2)C3=O)c(C)c1 | 3900 nM
CC1=C(N2CC2)C(=O)c2c(OS(=O)(=O)c3ccc(C(C)(C)C)cc3)cccc2C1=O | 3600 nM
O=C(Oc1cccc2c1C(=O)C=C(N1CC1)C2=O)c1ccccc1 | 450 nM
CCc1ccc(S(=O)(=O)Oc2cccc3c2C(=O)C=C(N2CC2)C3=O)cc1 | 96 nM
O=C1C(N2CC2)=C(N2CC2)C(=O)c2c(OS(=O)(=O)c3ccc(Br)cc3)cccc21 | 3700 nM
O=C1C(N2CC2)=CC(=O)c2c(OS(=O)(=O)c3ccc(I)cc3)cccc21 | 330 nM
CN(C)S(=O)(=O)Oc1cccc2c1C(=O)C=C(NCCCl)C2=O | 2200 nM
O=C1C(N2CC2)=CC(=O)c2c(OS(=O)(=O)/C=C/c3ccccc3)cccc21 | 170 nM
O=C(Oc1cccc2c1C(=O)C(N1CC1)=C(N1CC1)C2=O)c1cccs1 | 2600 nM
O=C1C(NCCCl)=CC(=O)c2c(OS(=O)(=O)Cc3ccccc3)cccc21 | 6500 nM
O=C(Oc1cccc2c1C(=O)C=C(N1CC1)C2=O)c1ccc(Cl)cc1 | 530 nM
CC1=C(N2CC2)C(=O)c2c(O)cccc2C1=O | 1500 nM
O=C1C(N2CC2)=CC(=O)c2c(OS(=O)(=O)c3cccc4ccccc34)cccc21 | 130 nM
COc1ccc(C(=O)Oc2cccc3c2C(=O)C=C(N2CC2)C3=O)cc1 | 540 nM

Compound | IC50
O=C1C(N2CC2)=C(N2CC2)C(=O)c2c(OS(=O)(=O)/C=C/c3ccccc3)cccc21 | 5800 nM
CCc1ccc(S(=O)(=O)Oc2cccc3c2C(=O)C(N2CC2)=C(N2CC2)C3=O)cc1 | 4000 nM
CC(C)c1cc(C(C)C)c(S(=O)(=O)Oc2cccc3c2C(=O)C(N2CC2)=C(N2CC2)C3=O)c(C(C)C)c1 | 3000 nM
O=C1C(N2CC2)=CC(=O)c2c(O)cccc21 | 88 nM
O=C1C(N2CC2)=C(N2CC2)C(=O)c2c(OS(=O)(=O)c3ccccc3)cccc21 | 5800 nM
O=C1C(N2CC2)=C(N2CC2)C(=O)c2c(OS(=O)(=O)c3ccc(I)cc3)cccc21 | 4100 nM
O=C1C(N2CC2)=C(N2CC2)C(=O)c2c(OS(=O)(=O)c3ccc(Cl)cc3)cccc21 | 3200 nM
O=C1C(N2CC2)=C(N2CC2)C(=O)c2c(OS(=O)(=O)c3cccc4ccccc34)cccc21 | 3400 nM
O=C1C(N2CC2)=C(N2CC2)C(=O)c2c(OS(=O)(=O)CCCCl)cccc21 | 3000 nM
CCCCCCCCCCCCCCCCS(=O)(=O)Oc1cccc2c1C(=O)C(N1CC1)=C(N1CC1)C2=O | 20000 nM
O=C1C(N2CC2)=C(N2CC2)C(=O)c2c(OS(=O)(=O)c3ccc([N+](=O)[O-])cc3)cccc21 | 7600 nM
O=C1C(N2CC2)=CC(=O)c2c(OS(=O)(=O)c3cccc4cccnc34)cccc21 | 430 nM
O=C1C(N2CC2)=CC(=O)c2c(OS(=O)(=O)c3cccs3)cccc21 | 470 nM
C/N=C1\C=C(O)c2c(O)cccc2C1=O | 3700 nM
COc1ccc(C(=O)Oc2cccc3c2C(=O)C(N2CC2)=C(N2CC2)C3=O)cc1 | 3700 nM
O=C(Oc1cccc2c1C(=O)C(N1CC1)=C(N1CC1)C2=O)c1ccccc1 | 2600 nM
O=C(Oc1cccc2c1C(=O)C(N1CC1)=C(N1CC1)C2=O)c1ccc(F)cc1 | 4400 nM
Cc1ccc(C(=O)Oc2cccc3c2C(=O)C=C(N2CC2)C3=O)cc1 | 620 nM
O=C1/C(=N/CCCl)C=C(O)c2c(O)cccc21 | 4300 nM
COc1ccc(S(=O)(=O)Oc2cccc3c2C(=O)C=C(N2CC2)C3=O)cc1 | 160 nM
Cc1ccc(C(=O)Oc2cccc3c2C(=O)C(N2CC2)=C(N2CC2)C3=O)cc1 | 4400 nM
O=C(Oc1cccc2c1C(=O)C=C(N1CC1)C2=O)c1ccc(F)cc1 | 490 nM

Compound | IC50
O=C(Oc1cccc2c1C(=O)C=C(N1CC1)C2=O)c1ccco1 | 490 nM
COc1cc(C(=O)Oc2cccc3c2C(=O)C=C(N2CC2)C3=O)cc(OC)c1OC | 160 nM
CN(C)c1cccc2c(S(=O)(=O)Oc3cccc4c3C(=O)C=C(NCCCl)C4=O)cccc12 | 2900 nM
O=C(Oc1cccc2c1C(=O)C(N1CC1)=C(N1CC1)C2=O)c1cc(Cl)sc1Cl | 3900 nM
CC(C)(C)c1ccc(S(=O)(=O)Oc2cccc3c2C(=O)C=C(N2CC2)C3=O)cc1 | 24 nM
O=C1C(N2CC2)=CC(=O)c2c(OS(=O)(=O)c3ccc(F)cc3)cccc21 | 140 nM
O=C(Oc1cccc2c1C(=O)C(N1CC1)=C(N1CC1)C2=O)c1ccco1 | 4600 nM
O=C1C(N2CC2)=C(N2CC2)C(=O)c2c(OS(=O)(=O)c3ccc([N+](=O)[O-])c([N+](=O)[O-])c3)cccc21 | 2400 nM
O=C1C(N2CC2)=CC(=O)c2c(OS(=O)(=O)c3ccccc3)cccc21 | 230 nM
CC(C)c1cc(C(C)C)c(S(=O)(=O)Oc2cccc3c2C(=O)C=C(N2CC2)C3=O)c(C(C)C)c1 | 280 nM
CN(C)C1=CC(=O)c2c(O)cccc2C1=O | 1600 nM
O=C1C(N2CC2)=C(N2CC2)C(=O)c2c(OC(=O)C34CC5CC(CC(C5)C3)C4)cccc21 | 5400 nM
O=C(Oc1cccc2c1C(=O)C(N1CC1)=C(N1CC1)C2=O)c1ccc(Cl)cc1 | 1700 nM
O=C(Oc1cccc2c1C(=O)C=C(N1CC1)C2=O)c1cccs1 | 470 nM
CS(=O)(=O)Oc1cccc2c1C(=O)C=C(NCCCl)C2=O | 8500 nM
COc1cc(C(=O)Oc2cccc3c2C(=O)C(N2CC2)=C(N2CC2)C3=O)cc(OC)c1OC | 3400 nM
O=C1C=CC(=O)c2c(O)cccc21 [JUGLONE] | 3700 nM
O=C1C=C(O)C(=O)c2ccccc21 [LAWSONE] | 100000 nM
CC1=CC(=O)c2ccccc2C1=O [MENADIONE] | 3400 nM
CC1=CC(=O)c2c(O)cccc2C1=O [PLUMBAGIN] | 2400 nM
